{"data": "Measured values collected from several papers", "Sialidase-4": "Sialidase-4 (Homo sapiens, UniProt Q8WWR8)", "ALOX15": "Polyunsaturated fatty acid lipoxygenase ALOX15 (ALOX15, Homo sapiens, UniProt P16050)", "ache": "Acetylcholinesterase (ache, Electrophorus electricus, UniProt O42275)", "note": "Lines come from different studies, so protocols differ."}
{"Compound": "CC(C)CCC(=O)N[C@H]1[C@H]([C@H](O)[C@H](O)CO)OC(C(=O)O)=C[C@@H]1O", "target": "Sialidase-4", "assay": "enzyme activity, inhibitor", "IC50 [µM]": 270}
{"Compound": "CCOC(=O)c1ccccc1-c1c2ccc(=O)cc-2oc2cc(OCCCNc3c(-c4ccc([N+](=O)[O-])cc4)nc4ccccn34)ccc12", "target": "ALOX15", "assay": "enzyme activity, inhibitor, absorbance", "IC50 [µM]": "> 100"}
{"Compound": "O=C(N1CCC2(CC1)C[C@H](CN1CCCCS1(=O)=O)CCO2)C1(c2ccccc2)CCCC1", "target": "ATP-dependent RNA helicase DDX3X (DDX3X, Homo sapiens, UniProt O00571)", "assay": "ATPase activity, inhibitor", "IC50 [µM]": "> 50"}
{"Compound": "O=[N+]([O-])c1ccc(-c2nnc(-c3ccc(OCc4cn(Cc5ccc(F)cc5)nn4)cc3)o2)cc1", "target": "ache", "assay": "enzyme activity, inhibitor, Ellman", "IC50 [µM]": "> 100"}
{"Compound": "CC(C)Cc1cn([C@H]2[C@H]([C@H](O)[C@H](O)CO)OC(C(=O)O)=C[C@@H]2O)nn1", "target": "Sialidase-4", "assay": "enzyme activity, inhibitor", "IC50 [µM]": "> 500"}
{"Compound": "CCOC(=O)c1ccccc1-c1c2ccc(=O)cc-2oc2cc(OCCCNc3c(C4CCCCCC4)nc4ccccn34)ccc12", "target": "ALOX15", "assay": "enzyme activity, inhibitor, absorbance", "IC50 [µM]": "> 100"}
{"Compound": "CCN(C)C(=O)Oc1ccc(CCC(=O)N(CC)Cc2ccccc2)cc1OC", "target": "ache", "assay": "enzyme activity, inhibitor, Ellman", "IC50 [µM]": 13.8}
{"Compound": "CCCC[C@H]1C(=O)N(C)[C@@H](CCCC)C(=O)N[C@@H](CCCCNC(=O)CN2CCN(CC(=O)O)CCN(CC(=O)O)CC2)C(=O)N[C@H](C(=O)NCC(N)=O)CSCC(=O)N[C@@H](Cc2ccc(O)cc2)C(=O)N(C)[C@@H](C)C(=O)N[C@@H](CC(N)=O)C(=O)N2CCC[C@H]2C(=O)N[C@@H](Cc2c[nH]cn2)C(=O)N[C@@H](CCC(=O)O)C(=O)N2C[C@H](O)C[C@H]2C(=O)N[C@@H](Cc2c[nH]c3ccccc23)C(=O)N[C@@H](CO)C(=O)N[C@@H](Cc2cn(CC(=O)O)c3ccccc23)C(=O)N1C", "target": "Programmed cell death 1 ligand 1 (CD274, Homo sapiens, UniProt Q9NZQ7)", "assay": "ligand displacement, radioligand", "IC50 [µM]": 0.00245}
{"Compound": "c1ccc(Cn2cc(COc3ccc(-c4nnc(-c5ccccc5)o4)cc3)nn2)cc1", "target": "ache", "assay": "enzyme activity, inhibitor, Ellman", "IC50 [µM]": "> 100"}
{"Compound": "CC(C(=O)O)n1nc(Cn2cc3cc(OCCF)c(Cl)cc3n2)c2ccccc2c1=O (racemic)", "target": "Sphingosine 1-phosphate receptor 1 (S1PR1, Homo sapiens, UniProt P21453)", "assay": "ligand displacement, radioligand", "setting": "cell membranes", "IC50 [µM]": "> 1"}
{"Compound": "COc1cc(CCC(=O)N2CCC(Cc3ccccc3)CC2)ccc1OC(=O)N(c1ccccc1)c1ccccc1", "target": "ache", "assay": "enzyme activity, inhibitor, Ellman", "IC50 [µM]": 10.5}
{"Compound": "COc1ccc(-c2nnc(-c3ccc(OCc4cn(Cc5ccc(Br)cc5)nn4)cc3)o2)cc1", "target": "ache", "assay": "enzyme activity, inhibitor, Ellman", "IC50 [µM]": "> 100"}
{"Compound": "CC(C)(C)c1cn([C@H]2[C@H]([C@H](O)[C@H](O)CO)OC(C(=O)O)=C[C@@H]2O)nn1", "target": "Sialidase-4", "assay": "enzyme activity, inhibitor", "IC50 [µM]": 80}
{"Compound": "CCOC(=O)c1ccccc1-c1c2ccc(=O)cc-2oc2cc(OCCCNc3c(-c4ccc5ccccc5c4)nc4ccccn34)ccc12", "target": "ALOX15", "assay": "enzyme activity, inhibitor, absorbance", "IC50 [µM]": "> 100"}
{"Compound": "CC(C)(C)NC(=O)N[C@H]1[C@H]([C@H](O)[C@H](O)CO)OC(C(=O)O)=C[C@@H]1O", "target": "Sialidase-4", "assay": "enzyme activity, inhibitor", "IC50 [µM]": "> 500"}
{"Compound": "O=C(/C=C/c1ccc(OC(=O)N2CCCC2)cc1)NC1CCN(Cc2ccccc2)CC1", "target": "ache", "assay": "enzyme activity, inhibitor, Ellman", "IC50 [µM]": 4.5}
{"Compound": "CN(C(=O)CC(C)(C)C)[C@H]1[C@H]([C@H](O)[C@H](O)CO)OC(C(=O)O)=C[C@@H]1O", "target": "Sialidase-4", "assay": "enzyme activity, inhibitor", "IC50 [µM]": "> 500"}
{"Compound": "CC(C)(C)OC(=O)NC1CCCN(C(=O)/C=C/c2ccc([N+](=O)[O-])cc2)C1 (stereo not drawn)", "target": "ache", "assay": "enzyme activity, inhibitor, Ellman", "IC50 [µM]": "> 50"}
